From ChEMBL document CHEMBL4422661, “Design and Synthesis of a Novel and Selective Kappa Opioid Receptor (KOR) Antagonist (BTRX-335140)” (J Med Chem, 2019)

How the values were obtained:
[1] = Oral bioavailability in Sprague-Dawley rat at 5 mg/kg by LC-MS/MS analysis; format: ADME, organism-based; conditions: in vivo
[2] = AUCt in Sprague-Dawley rat at 5 mg/kg, po by LC-MS/MS analysis; format: ADME, organism-based; conditions: in vivo
Procedure, shortened: (§1)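 Whole blood (250 μL) drawn via jugular vein cannula, n = 3. The iv route was sampled at 5, 15 and 30 min and 1, 2, 4, 8 and 24 h; the oral route at 15 and 30 min and 1, 2, 4, 8 and 24 h. LC-MS/MS quantitation.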

[3] = Oral bioavailability in C57B16 mouse at 10 mg/kg by LC-MS/MS analysis; format: ADME, organism-based; conditions: in vivo
[4] = Volume of distribution at steady state in Sprague-Dawley rat at 1 mg/kg, iv by LC-MS/MS analysis; format: ADME, organism-based; conditions: in vivo
Procedure, shortened: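 Male Sprague-Dawley rats (350–400 g) received the monotartrate salt in 10:10:80 DMSO/Tween 80/water at 1 mg ml⁻¹, 1 mg kg⁻¹ i.v. or 2 mg kg⁻¹ p.o. Peripheral whole blood was sampled at 5, 15 and 30 min and 1, 2, 4, 6 and 8 h after dosing.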

[5] = Solubility of the compound at pH 7.4; format: physicochemical; conditions: buffer
[6] = Cmax in C57B16 mouse at 10 mg/kg, po by LC-MS/MS analysis; format: ADME, organism-based; set-up: dose 10 mg/kg, route oral; conditions: in vivo
[7] = AUCt in Sprague-Dawley rat at 1 mg/kg, iv by LC-MS/MS analysis; format: ADME, organism-based; conditions: in vivo; procedure, shortened: as §1
[8] = Ratio of drug uptake in Sprague-Dawley rat brain to plasma at 5 mg/kg, po after 1 hr by LC-MS/MS analysis; format: ADME, organism-based
Procedure, shortened: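 Fasted male rats (n = 2) received the monotartrate salt orally at 5 mg kg⁻¹. Plasma, brain and CSF levels were measured 1 h after dosing, and the ratio was taken from mean values.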

[9] = AUCt in C57B16 mouse at 10 mg/kg, po by LC-MS/MS analysis; format: ADME, organism-based; conditions: in vivo
[10] = Cmax in Sprague-Dawley rat at 5 mg/kg, po by LC-MS/MS analysis; format: ADME, organism-based; set-up: dose 5 mg/kg, route oral; conditions: in vivo
[11] = Volume of distribution at steady state in C57B16 mouse at 3 mg/kg, iv by LC-MS/MS analysis; format: ADME, organism-based; conditions: in vivo
[12] = AUCt in C57B16 mouse at 3 mg/kg, iv by LC-MS/MS analysis; format: ADME, organism-based; conditions: in vivo
[13] = AUC (0 to infinity) in Sprague-Dawley rat at 2 mg/kg, po by LC-MS/MS analysis; format: ADME, organism-based; set-up: dose 2 mg/kg, time infinity, route oral; conditions: in vivo
Procedure, shortened: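 Male Sprague-Dawley rats (350–400 g) dosed orally as the monotartrate salt, a 1 mg ml⁻¹ solution in 10:10:80 DMSO/Tween 80/water (v/v/v). Peripheral whole blood sampled at 5, 15 and 30 min and 1, 2, 4, 6 and 8 h post-dose. Concentrations measured by LC-MS/MS.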

[14] = Cmax in Sprague-Dawley rat at 2 mg/kg, po by LC-MS/MS analysis; format: ADME, organism-based; set-up: dose 2 mg/kg, route oral; conditions: in vivo
Procedure, shortened: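 Male Sprague-Dawley rats (350–400 g) given monotartrate salt as 1 mg ml⁻¹ solution in 10:10:80 DMSO/Tween 80/water, 1 mg kg⁻¹ i.v. or 2 mg kg⁻¹ p.o.; peripheral whole blood sampled at 5, 15, 30 min and 1, 2, 4, 6, 8 h; concentrations by LC-MS/MS.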

[15] = Ratio of drug uptake in C57B16 mouse brain to plasma at 10 mg/kg, ip after 30 mins by LC-MS/MS analysis; format: ADME, organism-based; conditions: 0.5 h
Procedure, shortened: (§2)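 C57Bl6 mice (n = 6) were given the monotartrate salt i.p. at 10 mg kg⁻¹ (1 mg ml⁻¹ in DMSO/Tween 80/water 1:1:8). Plasma (EDTA) and brain were taken at 30 and 120 min. Brain homogenate was precipitated with acetonitrile, levels were measured by LC-MS/MS, and values were derived by noncompartmental fitting.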

[16] = Oral bioavailability in Sprague-Dawley rat at 2 mg/kg by LC-MS/MS analysis; format: ADME, organism-based; conditions: in vivo
[17] = AUC (0 to infinity) in Sprague-Dawley rat at 1 mg/kg, iv by LC-MS/MS analysis; format: ADME, organism-based; set-up: dose 1 mg/kg, route intravenous, time infinity; conditions: in vivo
[18] = Ratio of drug uptake in C57B16 mouse brain to plasma at 10 mg/kg, ip after 120 mins by LC-MS/MS analysis; format: ADME, organism-based; conditions: 2 h; procedure, shortened: as §2

Q: Which F [1] does the source give for `CCc1cc(F)c2nc(N3CCC(NC4CCOCC4)CC3)c(-c3nc(C)no3)c(C)c2c1.O=C(O)C(O)C(O)C(=O)O` here?
A: 30.2%

Q: What about the AUCt [2] of the same molecule?
A: 232 ng·h/mL

Q: And the F [3]?
A: 12%

Q: And the Vdss [4]?
A: 13.8 L/kg

Q: What about the solubility [5] of the same molecule?
A: 74 µM

Q: And the Cmax [6]?
A: 80.9 ng/mL

Q: And the AUCt [7]?
A: 153 ng·h/mL

Q: And the BPR [8]?
A: 2.2

Q: What about the AUCt [9] of the same molecule?
A: 265 ng·h/mL

Q: What about the Cmax [10] of the same molecule?
A: 39.1 ng/mL

Q: And the Vdss [11]?
A: 7.72 L/kg

Q: What about the AUCt [12] of the same molecule?
A: 725 ng·h/mL

Q: Which results are given for `Cc1ccc2nc(N3CCC(NC4CCOCC4)CC3)c(-c3nc(C)no3)cc2c1.O=C(O)C(O)C(O)C(=O)O`?
A: AUC [13]: 1705 ng·min/mL; Vdss [4]: 12.95 L/kg; Cmax [14]: 110.16 ng/mL; BPR [15]: 2.9; F [16]: 20%; AUC [17]: 12740 ng·min/mL; BPR [18]: 3.8
